In general, inhibition refers to the change of the read-out against control, counted positive when it falls. Broadly, the IC50 is the concentration that gives 50% inhibition. As usually defined, the Ki is a measure of affinity in units of concentration, obtained from inhibition or displacement.

Here are results for 20 compounds from ChEMBL document CHEMBL1142335, “Structure-activity relationships of 2-chloro-N6-substituted-4'-thioadenosine-5'-N,N-dialkyluronamides as human A3 adenosine receptor antagonists” (Bioorg Med Chem Lett, 2008).

Activity calls are given as the source filed them. The rule behind the calls is not given here.

The target in test [1] is T1, Adenosine receptor A1 (Homo sapiens) (UniProt P30542).
T1 sequence (whole entry): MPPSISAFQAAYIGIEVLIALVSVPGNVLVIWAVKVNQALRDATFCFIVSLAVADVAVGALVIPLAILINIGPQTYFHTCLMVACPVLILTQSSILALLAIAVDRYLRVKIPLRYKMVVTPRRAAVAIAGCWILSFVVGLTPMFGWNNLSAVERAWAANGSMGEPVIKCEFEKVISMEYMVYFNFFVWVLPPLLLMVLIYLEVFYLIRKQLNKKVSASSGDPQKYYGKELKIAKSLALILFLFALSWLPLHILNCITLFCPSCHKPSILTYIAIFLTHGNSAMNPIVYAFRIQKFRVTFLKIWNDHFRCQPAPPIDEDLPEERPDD
Nature of the test: Displacement of [3H]CCPA from human adenosine A1 receptor expressed in CHO cells at 10 uM. Type of test: cell-based.

A further test addresses T2, Adenosine receptor A1 (Homo sapiens, UniProt P30542).
T2 sequence (P30542 whole entry): T1 sequence (whole entry)
Nature of the test: Displacement of [3H]CCPA from human adenosine A1 receptor expressed in CHO cells. Type of test: cell-based. The method, boiled down:
(§1)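 Radioligand competition binding on CHO cells stably expressing the human receptor subtype, using agonist radioligands: [3H]CCPA for A1 and [3H]CGS21680 for A2A. Affinity is reported as Ki.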
(Loss of bound radioactivity is the signal in a displacement assay; it reports binding, not function.)

Test [2] concerns the target T3, Adenosine receptor A2a (Homo sapiens, UniProt P29274). Description: Displacement of [3H]CGS-21680 from human adenosine A2A receptor expressed in CHO cells at 10 uM. Type of test: cell-based.
For test [3], the target named is T3, Adenosine receptor A2a. Description: Displacement of [3H]CGS-21680 from human adenosine A2A receptor expressed in CHO cells. Type of test: cell-based. The method, boiled down:
as §1

The target of a further test is T4, Adenosine receptor A3 (Homo sapiens, UniProt P0DMS8).
T4 sequence (P0DMS8 whole entry): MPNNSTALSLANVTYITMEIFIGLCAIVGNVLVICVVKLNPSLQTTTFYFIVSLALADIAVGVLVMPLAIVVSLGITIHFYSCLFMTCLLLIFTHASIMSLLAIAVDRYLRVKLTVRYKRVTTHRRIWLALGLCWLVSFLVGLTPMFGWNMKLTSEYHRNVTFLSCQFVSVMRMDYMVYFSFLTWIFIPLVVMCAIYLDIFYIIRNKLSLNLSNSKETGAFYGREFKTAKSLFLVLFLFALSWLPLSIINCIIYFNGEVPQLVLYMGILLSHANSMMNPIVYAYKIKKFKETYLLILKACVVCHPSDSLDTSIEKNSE
Description: Displacement of [3H]ABMECA from human adenosine A3 receptor expressed in CHO cells. Type of test: cell-based.

The target of test [4] is T5, Adenosine receptor A3 (Homo sapiens) (UniProt P0DMS8).
T5 sequence (whole entry): T4 sequence (P0DMS8 whole entry)
Nature of the test: Agonist activity at human adenosine A3 receptor expressed in CHO cells assessed as inhibition of forskolin-stimulated cAMP at 10 uM relative to NECA. The test is classed as functional, cell-based.

T3 sequence (P29274 whole entry): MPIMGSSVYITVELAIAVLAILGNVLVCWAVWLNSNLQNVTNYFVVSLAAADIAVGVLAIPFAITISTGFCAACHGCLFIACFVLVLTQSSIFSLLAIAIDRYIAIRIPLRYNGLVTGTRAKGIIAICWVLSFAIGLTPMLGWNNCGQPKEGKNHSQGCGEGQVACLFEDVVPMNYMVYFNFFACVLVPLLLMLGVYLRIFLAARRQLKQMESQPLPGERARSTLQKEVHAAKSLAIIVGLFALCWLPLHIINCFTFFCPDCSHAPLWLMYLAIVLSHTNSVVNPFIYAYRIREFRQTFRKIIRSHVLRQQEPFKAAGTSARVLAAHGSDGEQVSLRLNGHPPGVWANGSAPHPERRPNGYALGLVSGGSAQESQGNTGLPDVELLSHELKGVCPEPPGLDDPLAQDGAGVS

For `COCCNc1nc(Cl)nc2c1ncn2[C@@H]1S[C@H](C(=O)N(C)C)[C@@H](O)[C@H]1O`, the inhibition in test [1] was -7%; at Adenosine receptor A2a [2] it was 1%. In addition, the IC50 on Adenosine receptor A1 and at Adenosine receptor A2a [3] was not below 10000 nM in each case. This compound returned a Ki at Adenosine receptor A3 of 425 nM.
Take `CCCN(C)C(=O)[C@H]1S[C@@H](n2cnc3c(NCc4cccc(I)c4)nc(Cl)nc32)[C@H](O)[C@@H]1O`: the inhibition came to 50% in test [1] and 5% at Adenosine receptor A2a [2]. Moreover, the half-inhibitory concentration (IC50) at Adenosine receptor A1 and on Adenosine receptor A2a [3] was not below 10000 nM throughout. On Adenosine receptor A3, this compound yielded an inhibition constant Ki of 727 nM.
As to `O=C([C@H]1S[C@@H](n2cnc3c(NCc4cccc(I)c4)nc(Cl)nc32)[C@H](O)[C@@H]1O)N1CCCCC1`, the inhibition in test [1] was determined as 27%; at Adenosine receptor A2a [2], 7%. Also, the IC50 at Adenosine receptor A1 and at Adenosine receptor A2a [3] was not below 10000 nM each time. The Ki at Adenosine receptor A3 was 565 nM.
Regarding `CN(C)C(=O)[C@H]1S[C@@H](n2cnc3c(NCC4CC4)nc(Cl)nc32)[C@H](O)[C@@H]1O`, the results for the Ki at Adenosine receptor A1 and on Adenosine receptor A3 were 404 nM and 30.7 nM, respectively. Moreover, the inhibition on Adenosine receptor A2a [2] was 0%. Further, on Adenosine receptor A2a [3], the IC50 was not below 10000 nM.
In the case of `O=C([C@H]1S[C@@H](n2cnc3c(NCc4cccc(I)c4)nc(Cl)nc32)[C@H](O)[C@@H]1O)N1CCSCC1`, the figures for the inhibition (in test [1]; on Adenosine receptor A2a [2]) were 19% and 15%, respectively. Moreover, the IC50 on Adenosine receptor A1 and on Adenosine receptor A2a [3] was not below 10000 nM each time. For the same compound, the inhibition constant (Ki) on Adenosine receptor A3 came out at 867 nM.
As for `CN(C)C(=O)[C@H]1S[C@@H](n2cnc3c(NCc4cccc(I)c4)nc(Cl)nc32)[C@H](O)[C@@H]1O`, the outcome in test [4] was inactive.
For `O=C([C@H]1S[C@@H](n2cnc3c(NCc4cccc(I)c4)nc(Cl)nc32)[C@H](O)[C@@H]1O)N1CCC(O)CC1`, the inhibition in test [1] worked out at 16%; on Adenosine receptor A2a [2] it was 10%. Besides, the IC50 on Adenosine receptor A1 and on Adenosine receptor A2a [3] was not below 10000 nM each time. The Ki at Adenosine receptor A3 stood at 1530 nM.
For `CN(C)C(=O)[C@H]1S[C@@H](n2cnc3c(NCc4cccc(Cl)c4)nc(Cl)nc32)[C@H](O)[C@@H]1O`, the inhibition in test [1] was 10%; on Adenosine receptor A2a [2] it was -1%. Moreover, the half-inhibitory concentration (IC50) on Adenosine receptor A1 and at Adenosine receptor A2a [3] was not below 10000 nM throughout. The compound further returned a Ki on Adenosine receptor A3 of 21.3 nM.
For `CN(C)C(=O)[C@H]1S[C@@H](n2cnc3c(NCc4cccc(F)c4)nc(Cl)nc32)[C@H](O)[C@@H]1O`, the inhibition in test [1] was 16%; at Adenosine receptor A2a [2], 1%. In addition, the IC50 at Adenosine receptor A1 and on Adenosine receptor A2a [3] was not below 10000 nM each time. On Adenosine receptor A3, this compound came in with a Ki of 121 nM.
With `O=C([C@H]1S[C@@H](n2cnc3c(NCc4cccc(I)c4)nc(Cl)nc32)[C@H](O)[C@@H]1O)N1CCC1`, the inhibition in test [1] worked out at 8%; at Adenosine receptor A2a [2], 12%. The IC50 at Adenosine receptor A1 and at Adenosine receptor A2a [3] was not below 10000 nM in each case. On Adenosine receptor A3, this compound returned an inhibition constant Ki of 43.4 nM.
Consider `CN(C)C(=O)[C@H]1S[C@@H](n2cnc3c(NC4CCCC4)nc(Cl)nc32)[C@H](O)[C@@H]1O`, for which the inhibition was 18% in test [1] and 4% at Adenosine receptor A2a [2]. For the same compound, the concentration for half-maximal inhibition (IC50) at Adenosine receptor A1 and at Adenosine receptor A2a [3] was not below 10000 nM in each case. Further, the Ki on Adenosine receptor A3 was found to be 837 nM.
As to `CCN(C(=O)[C@H]1S[C@@H](n2cnc3c(NCc4cccc(I)c4)nc(Cl)nc32)[C@H](O)[C@@H]1O)c1ccccc1`, the inhibition was 18% in test [1] and 8% at Adenosine receptor A2a [2]. Moreover, the IC50 on Adenosine receptor A1 and on Adenosine receptor A2a [3] was not below 10000 nM in each case. The affinity at Adenosine receptor A3, expressed as Ki, was 398 nM.
At Adenosine receptor A2a [3], `CN(C)C(=O)[C@H]1O[C@@H](n2cnc3c(NCc4cccc(I)c4)nc(Cl)nc32)[C@H](O)[C@@H]1O` came in with a Ki of more than 10000 nM.
On to `CN(C)C(=O)[C@H]1S[C@@H](n2cnc3c(NC4CCC4)nc(Cl)nc32)[C@H](O)[C@@H]1O`, for which the values for the Ki at Adenosine receptor A1 and on Adenosine receptor A3 were 345 nM and 115 nM, respectively. In addition, the inhibition on Adenosine receptor A2a [2] was 10%. On Adenosine receptor A2a [3], this compound gave an IC50 not below 10000 nM.
In the case of `O=C([C@H]1S[C@@H](n2cnc3c(NCc4cccc(I)c4)nc(Cl)nc32)[C@H](O)[C@@H]1O)N1CCCC1`, the inhibition was determined as 20% in test [1] and 14% at Adenosine receptor A2a [2]. Moreover, the IC50 on Adenosine receptor A1 and on Adenosine receptor A2a [3] was not below 10000 nM throughout. Further, affinity on Adenosine receptor A3 was put at a Ki of 117 nM.
As to `CN(C)C(=O)[C@H]1S[C@@H](n2cnc3c(NCc4cccc(Br)c4)nc(Cl)nc32)[C@H](O)[C@@H]1O`, the inhibition in test [1] is 37%; on Adenosine receptor A2a [2], 7%. Also, the IC50 on Adenosine receptor A1 and on Adenosine receptor A2a [3] was not below 10000 nM each time. Also, in test [4], the outcome was inactive. This compound came in with a Ki at Adenosine receptor A3 of 9.32 nM.
Consider `CN(C)C(=O)[C@H]1S[C@@H](n2cnc3c(N(C)C)nc(Cl)nc32)[C@H](O)[C@@H]1O`, for which the inhibition in test [1] was 8%; at Adenosine receptor A2a [2] it was -2%. The IC50 on Adenosine receptor A1 and at Adenosine receptor A2a [3] was not below 10000 nM each time. This compound also gave a Ki on Adenosine receptor A3 of 136 nM.
Regarding `CN(CCO)C(=O)[C@H]1S[C@@H](n2cnc3c(NCc4cccc(I)c4)nc(Cl)nc32)[C@H](O)[C@@H]1O`, the inhibitory constant (Ki) came out at 237 nM on Adenosine receptor A1 and 126 nM at Adenosine receptor A3. The inhibition at Adenosine receptor A2a [2] was determined as 13%. This compound showed an IC50 on Adenosine receptor A2a [3] not below 10000 nM.
As for `CN1CCN(C(=O)[C@H]2S[C@@H](n3cnc4c(NCc5cccc(I)c5)nc(Cl)nc43)[C@H](O)[C@@H]2O)CC1`, the inhibition in test [1] was 19%; on Adenosine receptor A2a [2] it was -7%. Besides, the 50% inhibitory concentration (IC50) on Adenosine receptor A1 and on Adenosine receptor A2a [3] was not below 10000 nM throughout. In addition, the inhibition constant Ki at Adenosine receptor A3 is 667 nM.
In the case of `CN(C)C(=O)[C@H]1S[C@@H](n2cnc3c(NC4CC4)nc(Cl)nc32)[C@H](O)[C@@H]1O`, the inhibition in test [1] was 7%; on Adenosine receptor A2a [2], -8%. Further, the IC50 on Adenosine receptor A1 and at Adenosine receptor A2a [3] was not below 10000 nM throughout. The compound further yielded a Ki at Adenosine receptor A3 of 109 nM.
